As a reminder, the ED50 is the dose at which the effect has come halfway, by size or by number of responders. As a reminder, the Ki is the dissociation constant of the complex between target and ligand, obtained from inhibition or displacement. A higher Ki goes with a looser hold on the target.

Results on eight compounds are retold here after ChEMBL document CHEMBL1131146, “4-Alkynylphenyl imidazolylpropyl ethers as selective histamine H3-receptor antagonists with high oral central nervous system activity” (J Med Chem, 1998).

Assay [1] has as its target Histamine H3 receptor (Rattus norvegicus) (UniProt Q9QYN8). In words: (§1) In vitro antagonist potency at Histamine H3 receptor measured as K+-evoked [3H]histamine release from synaptosomes of rat cerebral cortex. The assay is classed as functional, subcellular. To be noted: Brain. In outline: (§2)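 Rat cerebral cortex synaptosomes; [³H]histamine release evoked by K⁺ depolarization; antagonist activity measured at least in triplicate, per Garbarg et al.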

Assay [2] concerns the target Histamine H3 receptor (Mus musculus) (UniProt P58406). In words: In vivo antagonist activity at Histamine H3 receptor was screened by measuring the effect on brain histamine turnover after oral application to mice. It is filed as functional, organism-based. Summed up: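 Swiss mice dosed orally; in vivo H3 antagonist activity tested at least in triplicate, per Garbarg et al.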

Assay [3] has as its target Histamine H2 receptor (Cavia porcellus) (UniProt P47747). Kind of assay: Compound was tested in vitro for its Histamine H2 receptor activity on guinea pig atrium. The conditions noted are these: Cardiac atrium. It is filed as functional, tissue-based.
Assay [4] deals with Histamine H1 receptor (Cavia porcellus) (UniProt P31389). In words: Compound was tested in vitro for its Histamine H1 receptor activity on guinea pig ileum. It is filed as functional, tissue-based.
The target of assay [5] is Histamine H3 receptor (Rattus norvegicus, UniProt Q9QYN8). The description is as §1. The assay is classed as functional, subcellular, Brain. In outline: as §2
For assay [6], the target named is Histamine H1 receptor (Cavia porcellus) (UniProt P31389). In words: Compound was tested in vitro for its Histamine H1 receptor activity on guinea pig ileum. The assay is classed as functional, tissue-based.

Histamine H3 receptor (Rattus norvegicus), sequence (Q9QYN8 whole entry): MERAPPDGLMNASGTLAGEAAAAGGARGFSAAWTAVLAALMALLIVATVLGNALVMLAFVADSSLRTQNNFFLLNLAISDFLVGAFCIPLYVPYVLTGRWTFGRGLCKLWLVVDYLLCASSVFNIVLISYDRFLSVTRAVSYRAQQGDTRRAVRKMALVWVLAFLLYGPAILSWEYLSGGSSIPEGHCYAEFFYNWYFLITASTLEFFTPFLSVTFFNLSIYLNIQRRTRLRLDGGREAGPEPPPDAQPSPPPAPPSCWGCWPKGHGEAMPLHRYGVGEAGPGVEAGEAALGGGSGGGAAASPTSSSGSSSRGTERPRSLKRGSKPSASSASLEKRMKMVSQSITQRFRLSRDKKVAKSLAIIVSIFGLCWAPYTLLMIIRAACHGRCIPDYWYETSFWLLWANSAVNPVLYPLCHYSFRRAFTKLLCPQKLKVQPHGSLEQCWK
Histamine H3 receptor, sequence (Q9QYN8 whole entry): as above
Histamine H1 receptor (Cavia porcellus), sequence (P31389 whole entry): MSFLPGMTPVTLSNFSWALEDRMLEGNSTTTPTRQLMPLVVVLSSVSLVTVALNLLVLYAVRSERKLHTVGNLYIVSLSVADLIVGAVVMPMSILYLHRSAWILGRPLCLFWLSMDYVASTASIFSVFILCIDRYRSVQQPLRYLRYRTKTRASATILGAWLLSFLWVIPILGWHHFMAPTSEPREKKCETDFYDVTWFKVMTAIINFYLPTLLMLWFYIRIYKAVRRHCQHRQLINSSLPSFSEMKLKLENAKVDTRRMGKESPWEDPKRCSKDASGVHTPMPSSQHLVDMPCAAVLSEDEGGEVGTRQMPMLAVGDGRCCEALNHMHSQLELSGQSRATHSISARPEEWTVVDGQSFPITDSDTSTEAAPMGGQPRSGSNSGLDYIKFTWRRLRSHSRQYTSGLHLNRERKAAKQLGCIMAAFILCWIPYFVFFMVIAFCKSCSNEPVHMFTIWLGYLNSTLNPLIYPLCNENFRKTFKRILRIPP
Histamine H3 receptor (Mus musculus), sequence (P58406 whole entry): as the sequence (Q9QYN8 whole entry) above, with T15A, A286T, A290G, R387H, I389V counted along it
Histamine H2 receptor (Cavia porcellus), sequence (P47747 whole entry): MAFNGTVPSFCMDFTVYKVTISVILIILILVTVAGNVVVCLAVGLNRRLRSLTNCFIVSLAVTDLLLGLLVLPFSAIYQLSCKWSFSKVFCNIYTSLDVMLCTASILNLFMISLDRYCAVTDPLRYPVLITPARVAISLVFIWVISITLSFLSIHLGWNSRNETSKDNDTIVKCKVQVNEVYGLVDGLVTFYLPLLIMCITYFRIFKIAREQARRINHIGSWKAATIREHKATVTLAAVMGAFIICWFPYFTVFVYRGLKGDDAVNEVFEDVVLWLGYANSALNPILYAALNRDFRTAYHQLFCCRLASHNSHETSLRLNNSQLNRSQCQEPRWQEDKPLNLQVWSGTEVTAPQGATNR

For `C#Cc1ccc(OCCCc2c[nH]cn2)cc1`, the -Log K in assay [1] is 8.6; in assay [3], below 4.8; in assay [4], below 5.5. Also, the ED50 in assay [2] came to 0.12 mg/kg.

`CC(C)(C)C#Cc1ccc(OCCCc2cnc[nH]2)cc1` came in with a Ki in assay [5] of 123 nM.

Take `C[Si](C)(C)C#Cc1ccc(OCCCc2c[nH]cn2)cc1`: the -Log K in assay [1] is 7.4; in assay [3] it was below 4.6; in assay [4], below 5. This compound registered an ED50 in assay [2] of 1.1 mg/kg. This compound returned an inhibition constant Ki in assay [5] of 36 nM.

Consider `CC(C)(C)C#Cc1ccc(OCCCc2c[nH]cn2)cc1`, for which the -Log K in assay [1] is 6.9; in assay [6] it was below 5.6; in assay [3], below 4.6. Also, the ED50 in assay [2] was determined as 2.2 mg/kg.

In turn, `C#Cc1ccc(OCCCc2cnc[nH]2)cc1` displayed an inhibition constant (Ki) in assay [5] of 2.3 nM.

As for `CC#Cc1ccc(OCCCc2c[nH]cn2)cc1`, the figures for the -Log K in assay [1], in assay [6] and in assay [3] were 8.1, below 5 and below 4.7, respectively. Further, in assay [2], the ED50 worked out at 1.3 mg/kg. The compound further displayed a Ki in assay [5] of 7.5 nM.

As to `CCCC#Cc1ccc(OCCCc2cnc[nH]2)cc1`, the Ki in assay [5] was 140 nM.

Take `CCCC#Cc1ccc(OCCCc2c[nH]cn2)cc1`: the -Log K is 6.9 in assay [1], below 5.9 in assay [6] and below 4.7 in assay [3]. The compound also displayed an ED50 in assay [2] of 2.2 mg/kg.
